In assay [1] the test system is Mus musculus. The assay is described as follows: Antithrombotic activity in photochemically-induced thrombosis C57B/L mouse model assessed as decrease in brain infarction size at 1 to 10 mg/kg, iv after 24 hrs. It counts as functional, organism-based.
The target of assay [2] is Glutamate NMDA receptor; GRIN1/GRIN2A (Homo sapiens, UniProt Q05586+Q12879). The assay is described as follows: Antagonist activity at recombinant GluN1/GluN2A receptor (unknown origin) expressed in Xenopus laevis oocytes assessed as inhibition of glycine/glutamate-induced inward current at -70mV by two-electrode voltage clamp assay. It counts as cell-based, Oocyte. Summed up:
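Xenopus oocytes injected with GluN1 plus GluN2A cRNA at 1:5 ratio (0.1–4 ng GluN1 plus 0.5–20 ng GluN2A). Two-electrode voltage clamp at -70 mV. Receptors activated by superfusing glycine and glutamate (10 µM). Inward currents recorded. Concentration–inhibition curves built from 5 concentrations per compound to give IC50.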

The test system of assay [3] is Mus musculus. The assay is described as follows: Antithrombotic activity in photochemically-induced thrombosis C57B/L mouse model assessed as decrease in brain infarction size at 0.4 mg/kg, iv after 24 hrs. The class given is functional, organism-based. On the set-up: dose 0.4 mg/kg.
The test system of assay [4] is Mus musculus. As to the kind of experiment: Antithrombotic activity in photochemically-induced thrombosis C57B/L mouse model assessed as decrease in brain infarction size at 10 mg/kg, iv after 24 hrs. More on the design: dose 10 mg/kg. The class given is functional, organism-based.

Active and inactive are the calls of the source. The calls are words filed in the database; no cut-off is given here.

These results are taken from ChEMBL document CHEMBL2396530, “In vitro and in vivo evaluation of polymethylene tetraamine derivatives as NMDA receptor channel blockers” (Bioorg Med Chem Lett, 2013).

Chain of Glutamate NMDA receptor; GRIN1/GRIN2A (Q12879 whole entry, other chains not shown): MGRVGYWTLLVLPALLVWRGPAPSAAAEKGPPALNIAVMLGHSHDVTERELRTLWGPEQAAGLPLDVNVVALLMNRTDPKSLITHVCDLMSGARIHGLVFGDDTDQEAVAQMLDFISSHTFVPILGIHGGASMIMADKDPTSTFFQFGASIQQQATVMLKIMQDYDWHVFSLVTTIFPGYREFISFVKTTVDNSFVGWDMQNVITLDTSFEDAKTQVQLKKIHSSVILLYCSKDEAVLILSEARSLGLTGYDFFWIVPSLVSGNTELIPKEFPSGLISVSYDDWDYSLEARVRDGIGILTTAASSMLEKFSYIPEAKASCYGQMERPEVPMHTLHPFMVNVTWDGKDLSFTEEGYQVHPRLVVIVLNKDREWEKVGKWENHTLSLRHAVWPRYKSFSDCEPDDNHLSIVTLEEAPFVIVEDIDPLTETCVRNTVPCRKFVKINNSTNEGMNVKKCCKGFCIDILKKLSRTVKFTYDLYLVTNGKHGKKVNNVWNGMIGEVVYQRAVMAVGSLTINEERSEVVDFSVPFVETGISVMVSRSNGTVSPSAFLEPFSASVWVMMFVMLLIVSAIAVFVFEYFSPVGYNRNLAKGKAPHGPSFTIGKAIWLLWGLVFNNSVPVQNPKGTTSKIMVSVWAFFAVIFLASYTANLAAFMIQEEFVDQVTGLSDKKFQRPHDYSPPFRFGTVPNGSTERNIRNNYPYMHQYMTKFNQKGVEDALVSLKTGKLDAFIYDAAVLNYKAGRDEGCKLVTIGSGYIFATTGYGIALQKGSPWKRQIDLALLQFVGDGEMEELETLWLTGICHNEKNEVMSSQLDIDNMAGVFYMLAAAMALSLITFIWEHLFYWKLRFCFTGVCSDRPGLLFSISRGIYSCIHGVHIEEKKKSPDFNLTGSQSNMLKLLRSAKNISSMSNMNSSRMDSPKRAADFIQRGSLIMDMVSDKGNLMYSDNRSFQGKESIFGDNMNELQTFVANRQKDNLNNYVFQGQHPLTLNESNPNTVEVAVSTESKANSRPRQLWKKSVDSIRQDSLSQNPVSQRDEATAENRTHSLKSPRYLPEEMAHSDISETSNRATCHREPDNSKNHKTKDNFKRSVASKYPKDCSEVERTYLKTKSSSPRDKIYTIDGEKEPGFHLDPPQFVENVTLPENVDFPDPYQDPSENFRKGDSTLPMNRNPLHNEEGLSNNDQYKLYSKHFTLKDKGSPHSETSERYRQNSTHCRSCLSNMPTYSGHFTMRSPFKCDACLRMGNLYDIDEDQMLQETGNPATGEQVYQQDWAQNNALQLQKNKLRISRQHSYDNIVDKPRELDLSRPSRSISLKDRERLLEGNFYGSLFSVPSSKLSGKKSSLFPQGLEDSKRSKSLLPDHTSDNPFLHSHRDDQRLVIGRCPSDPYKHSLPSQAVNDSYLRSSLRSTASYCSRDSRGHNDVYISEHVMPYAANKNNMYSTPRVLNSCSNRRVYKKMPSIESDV

For the molecule `COc1ccccc1CNCCCCCCNCCCCCCCCNCCCCCCNCc1ccccc1OC` [METHOCTRAMINE], in assay [1], the result was inactive. Also, the IC50 (commonly the concentration that gives 50% inhibition) in assay [2] is 138 nM.
As for `COc1ccccc1CNCCCCCCCCNCCCCCCNCCCCCCCCNCc1ccccc1OC`, in assay [1], the result was inactive. Further, the IC50 in assay [2] came out at 257 nM.
Taken in the same sequence, the figures for `COc1ccccc1CNCCCCCNCCCCCCCCCCNCCCCCNCc1ccccc1OC` were “inactive” and 89.3 nM.
The corresponding values for `c1ccc(C(CNCCCCCCNCCCCCCCCNCCCCCCNCC(c2ccccc2)c2ccccc2)c2ccccc2)cc1` are “inactive” and 11 nM.
Take `COc1ccccc1CNCCCCCNCCCCCCNCCCCCNCc1ccccc1OC`: the IC50 in assay [2] worked out at 315 nM. In addition, in assay [3], the outcome was Active.
Take `c1ccc(C(CNCCCCCCNCCCCCCCCCCCCNCCCCCCNCC(c2ccccc2)c2ccccc2)c2ccccc2)cc1`: in assay [1], the outcome was inactive. In assay [2], the IC50 stood at 4.2 nM.
As for `CC12CC3CC(C)(C1)CC(N)(C3)C2`, in assay [4], the outcome was Active.
